Read-outs that look alike come from different tables or passages of the source.
Experiments:
[1] = tested on: ETA receptors; details: isolated rat aortic and tracheal preparations; cited from earlier work
[2] = tested on: ETB receptors; details: isolated rat aortic and tracheal preparations; cited from earlier work
[3] = Simulation of multiple-dose profiles using the single-dose data; parameters: species or system human; details: once-a-day regimen, data not shown
[4] = tested on: ETA and ETB receptors; details: cited from earlier work
[5] = Metabolic profiling of plasma and urine; assay type: in vivo, human; details: pooled urine of two subjects, 600-mg dose group
[6] = rats; cited from earlier work
[7] = tested on: bile salts; details: rats, ref Actelion Pharmaceuticals, data on file, cited from earlier work
[8] = tested on: patients with treatment-resistant hypertension; details: cited from earlier work
[9] = tested on: human hepatic transporters; details: preclinical models, cited from earlier work
[10] = tested on: total bile salts; assay: Serum total bile salts; assay type: in vivo, human
Summary of the method: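 Venous blood was drawn predose and at 1, 2, 3 and 4 h in fasted subjects, with no later draws because of a meal. Tubes without anticoagulant stood 30 min at room temperature, were spun 10 min at 1,500 g, 4°C, and serum was kept at −20°C. An enzymatic assay was used (detection limit 1 μmol/l). AUC0–4h was derived non-compartmentally and compared with placebo by ANOVA (P < 0.05).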

[11] = assay type: in vivo; details: male, human, plasma, plasma macitentan
Summary of the method: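 Single fasted doses of 0.2–600 mg were given, 6 active subjects per group. EDTA plasma was spun 10 min at 1,500 g, 4°C, and stored at −20°C. Sampling ran to 48 h, or 144 h for the 300 and 600 mg groups. Parent and metabolite were quantified by validated LC-MS/MS (linear 1–2,000 ng/ml, LOQ 1.0 ng/ml). Cmax, tmax, AUC and t1/2 were derived non-compartmentally.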

[12] = tested on: healthy male subjects; assay: Safety and tolerability; assay type: in vivo, human; details: for Abdominal pain: number of subjects reporting adverse event / Back pain: number of subjects reporting adverse event / Flushing: number of subjects reporting adverse event / Headache: number of subjects reporting adverse event / Hepatic function abnormal: number of subjects reporting adverse event / Leukocytosis: number of subjects reporting adverse event / Nasopharyngitis: number of subjects reporting adverse event / Nausea: number of subjects reporting adverse event / Neck pain: number of subjects reporting adverse event / Rhinitis: number of subjects reporting adverse event / Vomiting: number of subjects reporting adverse event: n = 6
Summary of the method: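 Double-blind, randomised, placebo-controlled single-ascending-dose design in healthy males: new group of 8 per level (6 active, 2 placebo), doses 0.2–600 mg, fasted. Next dose given only after safety review. Confinement from about 12 h predose to 48 h postdose. Adverse events, vital signs, 12-lead ECG, clinical laboratory and physical examination recorded. Descriptive analysis with placebo subjects pooled.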

NS(=O)(=O)Nc1ncnc(OCCOc2ncc(Br)cn2)c1-c1ccc(Br)cc1 [ACT-132577]
fold less potent than macitentan in blocking ETA receptors [1]: up to 5 fold | fold less potent than macitentan in blocking ETB receptors [2]: up to 5 fold | predicted accumulation factor upon repeated dosing [3]: 10 | selectivity for ETA receptors over ETB receptors [4]: ~16 fold | affinity for ETA and ETB receptors compared with macitentan ([4]; preclinical experiments): lower | potency as endothelin receptor antagonist compared with macitentan ([4]; receptor binding and functional assays): less potent | detection in urine [5]: no macitentan and ACT-132577 could be detected | half-life [6]: 8.5 h

COc1ccccc1Oc1c(NS(=O)(=O)c2ccc(C(C)(C)C)cc2)nc(-c2ncccn2)nc1OCCO [bosentan, reference compound]
effect on plasma bile salts ([7]; intravenous administration): acute increase in plasma bile salts

COc1cc(OC)nc(O[C@H](C(=O)O)C(OC)(c2ccccc2)c2ccccc2)n1 [darusentan]
oedema or fluid retention, patients affected [8]: 27%

CCCNS(=O)(=O)Nc1ncnc(OCCOc2ncc(Br)cn2)c1-c1ccc(Br)cc1 [macitentan, N-[5-(4-Bromophenyl)-6-(2-(5-bromopyrimidin-2-yloxy)ethoxy)pyrimidin-4-yl]-N′-propylsulfamide]
inhibition of human hepatic transporters ([9]; ref Actelion Pharmaceuticals, data on file): did not inhibit | effect on circulating bile salts [7]: does not increase circulating bile salts | predicted accumulation factor upon repeated dosing [3]: 1.7 | effect on serum total bile salts at the lowest dose ([10]; single dose 0.2 mg macitentan, P < 0.05 compared with placebo): small but statistically significant effect | effect on serum total bile salt concentrations ([10]; single doses of up to 600 mg, 4-h observation period): no dose-dependent effect | half-life ([11]; 600 mg, apparent terminal half-life, two higher dose groups (300 and 600 mg)): ~960 min | Tmax ([11]; tmax in most subjects, individual values): 4 to 12 h | increased alanine aminotransferase, times the upper limit of normal ([12]; one subject, 600 mg macitentan, 7 days after drug administration): ≤ 2 times the upper limit of normal | Abdominal pain: number of subjects reporting adverse event ([12]; single dose 0.2 mg macitentan): 0 | Back pain: number of subjects reporting adverse event ([12]; single dose 0.2 mg macitentan): 0 | Flushing: number of subjects reporting adverse event ([12]; single dose 0.2 mg macitentan): 0 | Headache: number of subjects reporting adverse event ([12]; single dose 0.2 mg macitentan): 0 | Hepatic function abnormal: number of subjects reporting adverse event ([12]; single dose 0.2 mg macitentan): 0 | Leukocytosis: number of subjects reporting adverse event ([12]; single dose 0.2 mg macitentan): 0 | Nasopharyngitis: number of subjects reporting adverse event ([12]; single dose 0.2 mg macitentan): 0 | Nausea: number of subjects reporting adverse event ([12]; single dose 0.2 mg macitentan): 0 | Neck pain: number of subjects reporting adverse event ([12]; single dose 0.2 mg macitentan): 0 | Rhinitis: number of subjects reporting adverse event ([12]; single dose 0.2 mg macitentan): 0 | Vomiting: number of subjects reporting adverse event ([12]; single dose 0.2 mg macitentan): 0 | Abdominal pain: number of subjects reporting adverse event ([12]; single dose 1 mg macitentan): 0 | Back pain: number of subjects reporting adverse event ([12]; single dose 1 mg macitentan): 0 | Flushing: number of subjects reporting adverse event ([12]; single dose 1 mg macitentan): 0 | Headache: number of subjects reporting adverse event ([12]; single dose 1 mg macitentan): 0 | Hepatic function abnormal: number of subjects reporting adverse event ([12]; single dose 1 mg macitentan): 0 | Leukocytosis: number of subjects reporting adverse event ([12]; single dose 1 mg macitentan): 0 | Nasopharyngitis: number of subjects reporting adverse event ([12]; single dose 1 mg macitentan): 0 | Nausea: number of subjects reporting adverse event ([12]; single dose 1 mg macitentan): 0 | Neck pain: number of subjects reporting adverse event ([12]; single dose 1 mg macitentan): 0 | Rhinitis: number of subjects reporting adverse event ([12]; single dose 1 mg macitentan): 0 | Vomiting: number of subjects reporting adverse event ([12]; single dose 1 mg macitentan): 0 | Abdominal pain: number of subjects reporting adverse event ([12]; single dose 5 mg macitentan): 0 | Back pain: number of subjects reporting adverse event ([12]; single dose 5 mg macitentan): 0 | Flushing: number of subjects reporting adverse event ([12]; single dose 5 mg macitentan): 0 | Headache: number of subjects reporting adverse event ([12]; single dose 5 mg macitentan): 0 | Hepatic function abnormal: number of subjects reporting adverse event ([12]; single dose 5 mg macitentan): 0 | Leukocytosis: number of subjects reporting adverse event ([12]; single dose 5 mg macitentan): 0 | Nasopharyngitis: number of subjects reporting adverse event ([12]; single dose 5 mg macitentan): 0 | Nausea: number of subjects reporting adverse event ([12]; single dose 5 mg macitentan): 0 | Neck pain: number of subjects reporting adverse event ([12]; single dose 5 mg macitentan): 0 | Rhinitis: number of subjects reporting adverse event ([12]; single dose 5 mg macitentan): 0 | Vomiting: number of subjects reporting adverse event ([12]; single dose 5 mg macitentan): 0 | Abdominal pain: number of subjects reporting adverse event ([12]; single dose 25 mg macitentan): 0 | Back pain: number of subjects reporting adverse event ([12]; single dose 25 mg macitentan): 0 | Flushing: number of subjects reporting adverse event ([12]; single dose 25 mg macitentan): 0 | Headache: number of subjects reporting adverse event ([12]; single dose 25 mg macitentan): 2 | Hepatic function abnormal: number of subjects reporting adverse event ([12]; single dose 25 mg macitentan): 0 | Leukocytosis: number of subjects reporting adverse event ([12]; single dose 25 mg macitentan): 0 | Nasopharyngitis: number of subjects reporting adverse event ([12]; single dose 25 mg macitentan): 1 | Nausea: number of subjects reporting adverse event ([12]; single dose 25 mg macitentan): 0 | Neck pain: number of subjects reporting adverse event ([12]; single dose 25 mg macitentan): 0 | Rhinitis: number of subjects reporting adverse event ([12]; single dose 25 mg macitentan): 0 | Vomiting: number of subjects reporting adverse event ([12]; single dose 25 mg macitentan): 0 | Abdominal pain: number of subjects reporting adverse event ([12]; single dose 100 mg macitentan): 0 | Back pain: number of subjects reporting adverse event ([12]; single dose 100 mg macitentan): 0 | Flushing: number of subjects reporting adverse event ([12]; single dose 100 mg macitentan): 0 | Headache: number of subjects reporting adverse event ([12]; single dose 100 mg macitentan): 1 | Hepatic function abnormal: number of subjects reporting adverse event ([12]; single dose 100 mg macitentan): 0 | Leukocytosis: number of subjects reporting adverse event ([12]; single dose 100 mg macitentan): 1 | Nasopharyngitis: number of subjects reporting adverse event ([12]; single dose 100 mg macitentan): 0 | Nausea: number of subjects reporting adverse event ([12]; single dose 100 mg macitentan): 0 | Neck pain: number of subjects reporting adverse event ([12]; single dose 100 mg macitentan): 1 | Rhinitis: number of subjects reporting adverse event ([12]; single dose 100 mg macitentan): 0 | Vomiting: number of subjects reporting adverse event ([12]; single dose 100 mg macitentan): 0 | Abdominal pain: number of subjects reporting adverse event ([12]; single dose 300 mg macitentan): 0 | Back pain: number of subjects reporting adverse event ([12]; single dose 300 mg macitentan): 1 | Flushing: number of subjects reporting adverse event ([12]; single dose 300 mg macitentan): 0 | Headache: number of subjects reporting adverse event ([12]; single dose 300 mg macitentan): 2 | Hepatic function abnormal: number of subjects reporting adverse event ([12]; single dose 300 mg macitentan): 0 | Leukocytosis: number of subjects reporting adverse event ([12]; single dose 300 mg macitentan): 0 | Nasopharyngitis: number of subjects reporting adverse event ([12]; single dose 300 mg macitentan): 0 | Nausea: number of subjects reporting adverse event ([12]; single dose 300 mg macitentan): 0 | Neck pain: number of subjects reporting adverse event ([12]; single dose 300 mg macitentan): 0 | Rhinitis: number of subjects reporting adverse event ([12]; single dose 300 mg macitentan): 0 | Vomiting: number of subjects reporting adverse event ([12]; single dose 300 mg macitentan): 0 | Abdominal pain: number of subjects reporting adverse event ([12]; single dose 600 mg macitentan): 1 | Back pain: number of subjects reporting adverse event ([12]; single dose 600 mg macitentan): 0 | Flushing: number of subjects reporting adverse event ([12]; single dose 600 mg macitentan): 1 | Headache: number of subjects reporting adverse event ([12]; single dose 600 mg macitentan): 5 | Hepatic function abnormal: number of subjects reporting adverse event ([12]; single dose 600 mg macitentan): 1 | Leukocytosis: number of subjects reporting adverse event ([12]; single dose 600 mg macitentan): 0 | Nasopharyngitis: number of subjects reporting adverse event ([12]; single dose 600 mg macitentan): 0 | Nausea: number of subjects reporting adverse event ([12]; single dose 600 mg macitentan): 2 | Neck pain: number of subjects reporting adverse event ([12]; single dose 600 mg macitentan): 0 | Rhinitis: number of subjects reporting adverse event ([12]; single dose 600 mg macitentan): 2 | Vomiting: number of subjects reporting adverse event ([12]; single dose 600 mg macitentan): 2 | maximum tolerated dose ([12]; single dose, healthy male subjects): 300 mg | effects on vital signs, ECG and clinical laboratory variables ([12]; single doses 0.2 to 600 mg): no clinically significant drug-related effects | selectivity for ETA receptors over ETB receptors [4]: about 50 fold | detection in urine [5]: no macitentan and ACT-132577 could be detected | half-life [6]: 2 h | volume of distribution [6]: 1 L/kg

Cc1cc2c(cc1CC(=O)c1sccc1S(=O)(=O)Nc1onc(C)c1Cl)OCO2 [sitaxentan, reference compound]
interaction with human hepatic transporters [9]: substrates of and inhibit human hepatic transporters

From PMC3169777 (European Journal of Clinical Pharmacology, 2011)
